Consider three compounds from ChEMBL document CHEMBL4038268, “Methylpyrrole inhibitors of BET bromodomains” (Bioorg Med Chem Lett, 2017).

Series [1] addresses Bromodomain-containing protein 2 (Homo sapiens, UniProt P25440). The experiment in a line: Binding affinity to BRD2 BD1-BD2 (G73 to A560 residues) (unknown origin) after 1 hr by Alexa-647-conjugated probe based TR-FRET assay.
Series [2] concerns the target T1, Peregrin (Homo sapiens) (UniProt P55201).
T1 sequence (whole entry): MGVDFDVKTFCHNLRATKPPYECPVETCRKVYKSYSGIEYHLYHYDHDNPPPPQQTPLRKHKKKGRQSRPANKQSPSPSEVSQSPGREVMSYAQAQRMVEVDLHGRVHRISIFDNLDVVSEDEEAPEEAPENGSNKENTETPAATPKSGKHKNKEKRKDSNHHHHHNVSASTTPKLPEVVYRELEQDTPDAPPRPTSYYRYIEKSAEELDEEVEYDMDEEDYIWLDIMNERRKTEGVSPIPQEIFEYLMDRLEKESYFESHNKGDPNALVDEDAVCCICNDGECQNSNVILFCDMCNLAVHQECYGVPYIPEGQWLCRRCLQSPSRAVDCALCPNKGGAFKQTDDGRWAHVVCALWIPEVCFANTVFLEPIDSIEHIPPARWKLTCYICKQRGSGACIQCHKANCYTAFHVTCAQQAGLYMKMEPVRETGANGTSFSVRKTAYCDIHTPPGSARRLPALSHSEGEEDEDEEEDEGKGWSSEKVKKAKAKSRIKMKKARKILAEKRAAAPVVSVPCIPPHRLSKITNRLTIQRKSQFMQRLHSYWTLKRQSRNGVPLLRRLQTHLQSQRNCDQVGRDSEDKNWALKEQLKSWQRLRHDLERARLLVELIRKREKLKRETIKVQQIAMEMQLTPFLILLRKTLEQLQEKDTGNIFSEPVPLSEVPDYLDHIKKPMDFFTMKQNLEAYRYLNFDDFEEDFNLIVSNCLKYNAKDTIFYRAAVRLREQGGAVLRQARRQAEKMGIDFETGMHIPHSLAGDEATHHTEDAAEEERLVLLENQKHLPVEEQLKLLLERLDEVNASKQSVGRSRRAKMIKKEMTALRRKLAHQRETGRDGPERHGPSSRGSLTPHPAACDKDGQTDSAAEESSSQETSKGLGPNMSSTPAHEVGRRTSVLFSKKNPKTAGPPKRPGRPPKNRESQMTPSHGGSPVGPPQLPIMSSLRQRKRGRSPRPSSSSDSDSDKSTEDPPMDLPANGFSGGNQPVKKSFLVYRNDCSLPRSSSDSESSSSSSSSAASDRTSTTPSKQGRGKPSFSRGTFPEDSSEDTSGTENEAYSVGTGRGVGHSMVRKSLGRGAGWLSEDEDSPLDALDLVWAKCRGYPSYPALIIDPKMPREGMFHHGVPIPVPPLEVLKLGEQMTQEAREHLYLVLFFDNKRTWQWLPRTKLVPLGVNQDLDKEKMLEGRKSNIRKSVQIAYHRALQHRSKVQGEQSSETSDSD
The experiment in a line: Inhibition of human BRPF1 (E627 to G740 residues) expressed in bacterial expression system at 1 uM by BROMOscan assay.

The nature of series [3]: Half life in mouse at 3 mg/kg, iv. In kind it is ADME, organism-based. The note with it: in vivo.
The target in series [4] is Bromodomain adjacent to zinc finger domain protein 2A (Homo sapiens, UniProt Q9UIF9). As to the kind of experiment: Inhibition of human BAZ2A (M1792 to L1905 residues) expressed in bacterial expression system by BROMOscan assay.
Series [5] deals with Bromodomain-containing protein 4 (Homo sapiens, UniProt O60885). The experiment in a line: Inhibition of BRD4 (unknown origin) expressed in human H1299 cells co-expressing HPV16-LCR/E2 after 24 hrs by Bright Glo-luciferase reporter gene assay. In kind it is cell-based. In outline:
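Target-engagement reporter in an H1299-derived line carrying a stably integrated E2 expression cassette and an HPV-LCR-driven luciferase reporter. The read-out is BRD4-dependent E2-mediated transcriptional repression. EC50 is the mean of two measurements.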
A general note: In a reporter assay the amount or activity of a reporter protein is the signal.

In series [6] the test system is MX1. The experiment in a line: Antiproliferative activity against human MX1 cells incubated over 72 hrs by Cell Titre Glo luminescence assay. In kind it is functional, cell-based. The note with it: MX1, 72 h. In outline: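 Triple-negative breast cancer line MX-1 grown 3 days with compound. Proliferation read with the CellTiter-Glo kit. EC50 is the mean of two measurements.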

Series [7] concerns the target Bromodomain-containing protein 3 (Homo sapiens, UniProt Q15059). As to the kind of experiment: Binding affinity to BRD3 BD1-BD2 (P24 to P416 residues) (unknown origin) after 1 hr by Alexa-647-conjugated probe based TR-FRET assay. Background: TR-FRET usually uses a lanthanide donor and a delayed reading to cut background.
Series [8] addresses T2, Transcription intermediary factor 1-alpha (Homo sapiens, UniProt O15164).
T2 sequence (O15164 whole entry): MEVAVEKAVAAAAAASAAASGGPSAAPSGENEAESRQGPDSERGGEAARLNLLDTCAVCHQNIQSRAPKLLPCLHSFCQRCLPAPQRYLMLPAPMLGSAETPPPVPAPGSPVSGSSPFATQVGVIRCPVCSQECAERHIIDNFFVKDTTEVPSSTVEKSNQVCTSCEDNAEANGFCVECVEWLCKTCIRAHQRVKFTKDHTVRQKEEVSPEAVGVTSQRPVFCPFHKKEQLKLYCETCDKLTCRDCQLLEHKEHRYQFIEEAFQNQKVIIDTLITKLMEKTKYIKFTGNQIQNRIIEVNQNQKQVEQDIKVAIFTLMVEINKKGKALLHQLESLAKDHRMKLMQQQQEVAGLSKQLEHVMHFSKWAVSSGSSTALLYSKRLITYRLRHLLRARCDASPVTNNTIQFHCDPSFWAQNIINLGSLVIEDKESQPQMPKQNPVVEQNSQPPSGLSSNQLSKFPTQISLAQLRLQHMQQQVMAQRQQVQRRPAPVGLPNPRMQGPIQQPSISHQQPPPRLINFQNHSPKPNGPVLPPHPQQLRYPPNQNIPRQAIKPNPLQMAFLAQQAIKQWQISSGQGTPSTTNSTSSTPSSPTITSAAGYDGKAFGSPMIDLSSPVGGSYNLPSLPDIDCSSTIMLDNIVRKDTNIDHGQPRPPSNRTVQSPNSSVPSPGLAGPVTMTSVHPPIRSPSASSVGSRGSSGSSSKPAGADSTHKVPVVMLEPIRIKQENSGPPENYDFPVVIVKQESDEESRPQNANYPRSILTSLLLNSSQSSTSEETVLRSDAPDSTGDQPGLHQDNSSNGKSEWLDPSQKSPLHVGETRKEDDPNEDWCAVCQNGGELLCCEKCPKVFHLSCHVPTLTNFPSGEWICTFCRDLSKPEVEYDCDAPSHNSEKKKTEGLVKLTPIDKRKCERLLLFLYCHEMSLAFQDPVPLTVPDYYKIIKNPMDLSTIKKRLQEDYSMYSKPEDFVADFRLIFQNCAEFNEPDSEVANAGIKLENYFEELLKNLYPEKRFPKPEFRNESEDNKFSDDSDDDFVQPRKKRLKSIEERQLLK
The experiment in a line: Inhibition of human TRIM24-phd-bromo (P790 to P977 residues) expressed in bacterial expression system by BROMOscan assay.

In series [9] the test system is Mus musculus. The experiment in a line: Unbound AUC in mouse at 10 mg/kg, po. In kind it is ADME, organism-based. The note with it: in vivo.
The target of series [10] is CREB-binding protein (Homo sapiens, UniProt Q92793). As to the kind of experiment: Inhibition of human CREBBP (R1081 to G1197 residues) expressed in bacterial expression system by BROMOscan assay.

Bounds are passed on as bounds.

Chain of Bromodomain adjacent to zinc finger domain protein 2A (Q9UIF9 whole entry, the tested form may be a part): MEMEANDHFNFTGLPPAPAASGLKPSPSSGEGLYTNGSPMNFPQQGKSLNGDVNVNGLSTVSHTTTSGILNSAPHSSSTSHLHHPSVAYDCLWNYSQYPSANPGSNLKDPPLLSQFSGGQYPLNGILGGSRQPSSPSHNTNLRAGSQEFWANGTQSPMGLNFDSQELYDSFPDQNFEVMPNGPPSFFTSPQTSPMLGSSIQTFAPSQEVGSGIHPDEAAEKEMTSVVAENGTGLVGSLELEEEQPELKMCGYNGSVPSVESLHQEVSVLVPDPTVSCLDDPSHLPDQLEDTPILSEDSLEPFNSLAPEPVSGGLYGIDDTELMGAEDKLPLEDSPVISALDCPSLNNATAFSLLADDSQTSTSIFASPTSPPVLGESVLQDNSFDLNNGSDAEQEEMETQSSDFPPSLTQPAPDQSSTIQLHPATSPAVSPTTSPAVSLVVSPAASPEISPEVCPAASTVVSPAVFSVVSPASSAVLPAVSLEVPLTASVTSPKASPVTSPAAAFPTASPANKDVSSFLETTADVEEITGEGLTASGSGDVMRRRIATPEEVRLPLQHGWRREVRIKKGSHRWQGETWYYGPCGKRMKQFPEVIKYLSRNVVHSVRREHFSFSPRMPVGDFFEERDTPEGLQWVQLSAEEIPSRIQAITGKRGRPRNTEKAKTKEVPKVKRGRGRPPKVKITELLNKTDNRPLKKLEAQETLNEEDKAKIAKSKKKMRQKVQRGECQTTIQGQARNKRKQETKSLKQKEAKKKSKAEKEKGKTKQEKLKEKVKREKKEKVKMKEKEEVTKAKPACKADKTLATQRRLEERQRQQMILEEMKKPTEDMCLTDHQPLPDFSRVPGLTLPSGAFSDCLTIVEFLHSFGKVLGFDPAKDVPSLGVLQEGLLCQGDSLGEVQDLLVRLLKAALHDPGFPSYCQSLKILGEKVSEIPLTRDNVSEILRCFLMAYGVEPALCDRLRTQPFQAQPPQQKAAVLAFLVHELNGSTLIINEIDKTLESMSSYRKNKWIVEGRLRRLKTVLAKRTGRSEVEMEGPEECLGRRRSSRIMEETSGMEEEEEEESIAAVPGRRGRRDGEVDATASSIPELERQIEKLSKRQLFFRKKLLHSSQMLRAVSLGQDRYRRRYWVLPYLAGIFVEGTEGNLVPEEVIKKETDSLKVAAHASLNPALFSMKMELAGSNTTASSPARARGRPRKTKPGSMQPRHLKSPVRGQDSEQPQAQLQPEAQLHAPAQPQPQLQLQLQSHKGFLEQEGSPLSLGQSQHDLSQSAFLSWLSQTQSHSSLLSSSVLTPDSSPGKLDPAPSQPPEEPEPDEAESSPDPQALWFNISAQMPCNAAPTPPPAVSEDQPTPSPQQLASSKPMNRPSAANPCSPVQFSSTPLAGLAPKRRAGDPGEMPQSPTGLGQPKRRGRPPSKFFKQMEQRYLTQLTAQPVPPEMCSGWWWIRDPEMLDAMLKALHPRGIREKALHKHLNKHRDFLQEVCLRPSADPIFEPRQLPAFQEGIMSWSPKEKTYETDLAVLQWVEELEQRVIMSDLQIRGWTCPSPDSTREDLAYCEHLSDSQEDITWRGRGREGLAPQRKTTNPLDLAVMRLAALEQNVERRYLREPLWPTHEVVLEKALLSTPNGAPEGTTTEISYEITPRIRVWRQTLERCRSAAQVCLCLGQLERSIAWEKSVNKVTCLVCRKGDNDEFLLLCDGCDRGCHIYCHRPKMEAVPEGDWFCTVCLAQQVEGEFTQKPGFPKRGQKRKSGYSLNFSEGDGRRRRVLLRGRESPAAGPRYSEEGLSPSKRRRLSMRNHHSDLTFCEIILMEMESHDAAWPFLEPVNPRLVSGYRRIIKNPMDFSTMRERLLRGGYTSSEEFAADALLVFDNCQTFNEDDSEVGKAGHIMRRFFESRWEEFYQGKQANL
Chain of Bromodomain-containing protein 3 (Q15059 whole entry, the tested form may be a part): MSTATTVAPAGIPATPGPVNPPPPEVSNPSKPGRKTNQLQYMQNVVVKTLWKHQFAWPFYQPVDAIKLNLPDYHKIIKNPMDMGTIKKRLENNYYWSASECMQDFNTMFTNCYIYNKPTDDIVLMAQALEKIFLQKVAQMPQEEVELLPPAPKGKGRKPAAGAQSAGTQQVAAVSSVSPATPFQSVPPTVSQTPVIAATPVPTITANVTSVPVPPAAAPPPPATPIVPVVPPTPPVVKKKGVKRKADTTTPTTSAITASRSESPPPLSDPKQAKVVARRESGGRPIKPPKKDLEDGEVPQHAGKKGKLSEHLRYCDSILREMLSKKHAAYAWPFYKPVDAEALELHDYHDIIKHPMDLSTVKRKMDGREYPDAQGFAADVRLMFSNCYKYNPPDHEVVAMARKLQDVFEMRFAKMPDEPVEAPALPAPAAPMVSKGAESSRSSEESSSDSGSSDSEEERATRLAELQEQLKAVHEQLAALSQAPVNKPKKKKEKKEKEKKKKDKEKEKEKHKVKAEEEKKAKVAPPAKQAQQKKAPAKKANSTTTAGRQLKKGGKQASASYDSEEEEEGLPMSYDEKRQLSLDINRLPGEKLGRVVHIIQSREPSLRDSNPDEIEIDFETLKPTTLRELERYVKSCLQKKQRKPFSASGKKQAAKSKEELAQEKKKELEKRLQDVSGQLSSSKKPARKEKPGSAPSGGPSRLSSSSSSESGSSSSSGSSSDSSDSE
Chain of Bromodomain-containing protein 2 (P25440 whole entry, the tested form may be a part): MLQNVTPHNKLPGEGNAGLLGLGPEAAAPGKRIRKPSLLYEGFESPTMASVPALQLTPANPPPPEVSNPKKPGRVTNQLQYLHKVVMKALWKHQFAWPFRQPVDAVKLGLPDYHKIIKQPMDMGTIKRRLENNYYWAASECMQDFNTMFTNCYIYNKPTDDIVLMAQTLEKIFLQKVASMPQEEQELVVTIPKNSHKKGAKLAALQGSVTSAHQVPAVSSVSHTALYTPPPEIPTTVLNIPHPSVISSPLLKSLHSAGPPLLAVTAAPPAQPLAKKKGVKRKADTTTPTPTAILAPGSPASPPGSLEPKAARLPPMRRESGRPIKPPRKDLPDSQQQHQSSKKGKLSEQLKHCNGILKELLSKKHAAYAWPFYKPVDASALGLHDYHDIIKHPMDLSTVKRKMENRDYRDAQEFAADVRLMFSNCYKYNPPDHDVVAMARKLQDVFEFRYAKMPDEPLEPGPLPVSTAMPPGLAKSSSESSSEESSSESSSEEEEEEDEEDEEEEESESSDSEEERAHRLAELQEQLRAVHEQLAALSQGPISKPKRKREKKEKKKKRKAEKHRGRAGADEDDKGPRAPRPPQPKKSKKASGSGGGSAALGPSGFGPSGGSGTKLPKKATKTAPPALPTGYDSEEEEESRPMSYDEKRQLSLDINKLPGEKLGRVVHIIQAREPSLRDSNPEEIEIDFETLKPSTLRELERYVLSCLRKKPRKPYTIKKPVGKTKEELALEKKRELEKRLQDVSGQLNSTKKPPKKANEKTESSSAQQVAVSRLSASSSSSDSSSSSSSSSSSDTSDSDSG

Consider `Cn1cc(-c2cc(S(C)(=O)=O)ccc2Oc2ccc(F)cc2F)c2cc[nH]c(=O)c21`, for which the inhibition constant Ki (as a rule, the dissociation constant of the complex between target and ligand, obtained from inhibition or displacement) in series [1] was found to be 160 nM; in series [7], 290 nM. Moreover, the inhibition (usually how much of the control response was suppressed) in series [2] came out at 83%. Moreover, in [3], the half-life (usually how long it takes for the measured level to halve) was 2.5 h. Moreover, the IC50 in [4] and in [8] was 10000 nM each time. Further, the values for the EC50 in series [5] and in [6] were 150 nM and 110 nM, respectively. The fAUC in series [9] came to 0.86 µM·h.
Consider `Cc1[nH]c(-c2cc(S(C)(=O)=O)ccc2Oc2ccc(F)cc2F)c2c1C(=O)NCC2`, for which the inhibition constant Ki turned out to be 27 nM in series [1] and 110 nM in series [7]. In [2], the inhibition was 98.6%. In addition, the half-life in series [3] is 1.3 h. The 50% inhibitory concentration (IC50) (usually the concentration that inhibits the measured activity by half) in series [4] is greater than 10000 nM; in series [8] it was greater than 10000 nM; in series [10], 1000 nM. The EC50 (in general, the concentration needed to bring the measured effect to its halfway point) stood at 290 nM in [5] and 900 nM in [6]. Also, the fAUC in series [9] was 0.53 µM·h.
Consider `Cc1[nH]c(-c2cc(NS(C)(=O)=O)ccc2Oc2ccccc2)c2c1C(=O)CCC2`, for which the Ki in series [1] was 14 nM; in [7], 35 nM. The inhibition in [2] was 100%. In series [3], this compound showed a half-life of 0.6 h. Moreover, the IC50 in series [4] was 10000 nM; in series [8], greater than 10000 nM; in series [10], 1000 nM. Besides, the concentration for a half-maximal effect (EC50) in [5] worked out at 51 nM; in series [6], 160 nM. In [9], this compound yielded a fAUC of 0.09 µM·h.
